Measurements reported in article PMC12744601 (Infection and Drug Resistance, 2025).
Values after ≈ are worked out from the molar mass of the structure shown.

Test system: daptomycin-non-susceptible VRE strain (clinical DRE isolate)
Assay: Minimum inhibitory concentration
Assay type: cell-based, Enterococcus faecium
Procedure, shortened: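 Clinical daptomycin-non-susceptible VRE isolate from a bloodstream infection. Species identified by VITEK 2. […] Fosfomycin MIC by agar dilution and ceftaroline MIC by broth microdilution. Breakpoints per CLSI.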

MIC (Enterococcus, VRE) | further results | SMILES
> 8 mg/L | – | CCO/N=C(\C(=O)N[C@@H]1C(=O)N2C(C(=O)[O-])=C(Sc3nc(-c4cc[n+](C)cc4)cs3)CS[C@H]12)c1nsc(N)n1 [Ceftaroline, ceftaroline]
128 mg/L (≈ 927 µM) | – | C[C@@H]1O[C@@H]1P(=O)(O)O [Fosfomycin, fosfomycin]
– | MIC (Sensititre GPN3F system, clinical DRE isolate): > 128 mg/L | CN[C@H](CC(C)C)C(=O)N[C@H]1C(=O)N[C@@H](CC(N)=O)C(=O)N[C@H]2C(=O)N[C@H]3C(=O)N[C@H](C(=O)N[C@H](C(=O)O)c4cc(O)cc(O)c4-c4cc3ccc4O)[C@H](O)c3ccc(c(Cl)c3)Oc3cc2cc(c3O[C@@H]2O[C@H](CO)[C@@H](O)[C@H](O)[C@H]2O[C@H]2C[C@](C)(N)[C@H](O)[C@H](C)O2)Oc2ccc(cc2Cl)[C@H]1O [vancomycin]
– | MIC (broth microdilution, cation-adjusted Mueller-Hinton broth supplemented with 50 mg/mL calcium, clinical DRE isolate): 8 mg/L (≈ 4.94 µM) | CCCCCCCCCC(=O)N[C@@H](Cc1c[nH]c2ccccc12)C(=O)N[C@H](CC(N)=O)C(=O)N[C@@H](CC(=O)O)C(=O)N[C@@H]1C(=O)NCC(=O)N[C@@H](CCCN)C(=O)N[C@@H](CC(=O)O)C(=O)N[C@H](C)C(=O)N[C@@H](CC(=O)O)C(=O)NCC(=O)N[C@H](CO)C(=O)N[C@@H]([C@H](C)CC(=O)O)C(=O)N[C@@H](CC(=O)c2ccccc2N)C(=O)O[C@@H]1C [Daptomycin, daptomycin]
